Laboratory results from ChEMBL document CHEMBL1122008, “Lipophilic 5'-(alkyl phosphate) esters of 1-beta-D-arabinofuranosylcytosine and its N4-acyl and 2,2'-anhydro-3'-O-acyl derivatives as potential prodrugs” (1982).

How the values were obtained:
Assay type in all cases: functional
[1] = tested on: Mus musculus; assay: Antitumor activity against L1210 leukemia in mice (Percent increase in life span.) at the dose of 234 mg/kg (mice surviving 20 or more days)
Method in brief: (§1)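 Male B6D2F1J mice, groups of 5–9, inoculated ip with 10^5 L1210 cells on day 0. Dosing starts day 1 on a qd×5 or q4d(2,6) schedule. Vehicles are sterile water, pH 7.4 0.05 M potassium phosphate buffer, or 0.4% Tween 80/0.5% CMC/0.9% benzyl alcohol/0.9% saline. %ILS = (T/C − 1)×100 from median survival. Weights taken days 1 and 7.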

[2] = tested on: Mus musculus; assay: Antitumor activity against L1210 leukemia in mice (Average weight per mouse on day 1.) at the dose of 234 mg/kg
Method in brief: (§2)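 Male B6D2F1J mice (5–9 per group) received 10^5 L1210 cells i.p. on day 0 and drug from day 1, given qd×5 or q4d(2,6). Vehicles were sterile water, 0.05 M potassium phosphate pH 7.4, or 0.4% Tween 80/0.5% CMC/0.9% benzyl alcohol/0.9% saline. Read-out is average body weight per mouse (g) on day 1.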

[3] = tested on: Mus musculus; assay: Antitumor activity against L1210 leukemia in mice (Average weight per mouse on day 1.) at the dose of 468 mg/kg; method in brief: as §2
[4] = tested on: Mus musculus; assay: Antitumor activity against L1210/ara-C leukemia in mice (Average weight per mouse on day 1.) at the dose of 117 mg/kg
Method in brief: (§3)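 Male B6D2F1J mice, groups of 5–9, inoculated ip with 10^5 L1210/ara-C cells on day 0. Dosing began day 1 on a qd×5 or q4d(2,6) schedule. Ara-C was given in sterile water, the n-butyl phosphate ester in 0.05 M pH 7.4 potassium phosphate buffer, and others as suspensions in 0.4% Tween 80/0.5% CMC/0.9% benzyl alcohol/0.9% saline. Mice were weighed on days 1 and 7; 7-day change given in g and %.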

[5] = tested on: Mus musculus; assay: Antitumor activity against L1210/ara-C leukemia in mice (Average weight per mouse on day 1.) at the dose of 234 mg/kg; method in brief: as §3
[6] = tested on: Mus musculus; assay: Antitumor activity against L1210/ara-C leukemia in mice (Average weight per mouse on day 1.) at the dose of 468 mg/kg; method in brief: as §3
[7] = tested on: Mus musculus; assay: Antitumor activity against L1210 leukemia in mice (Percent increase in life span.) at the dose of 117 mg/kg; method in brief: as §1
[8] = tested on: Mus musculus; assay: Antitumor activity against L1210 leukemia in mice (Percent increase in life span.) at the dose of 468 mg/kg (mice surviving 20 or more days); method in brief: as §1
[9] = tested on: Mus musculus; assay: Antitumor activity against L1210/ara-C leukemia in mice (Percent increase in life span.) at the dose of 117 mg/kg
Method in brief: (§4)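 Same protocol as the L1210 assay, but with 10^5 kinase-deficient L1210/ara-C cells inoculated ip into male B6D2F1J mice (groups of 5–9) on day 0. Treatment begins day 1, qd×5 or q4d(2,6). %ILS = (T/C − 1)×100 using median survival times of treated and control groups. Body weight recorded days 1 and 7.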

[10] = tested on: Mus musculus; assay: Antitumor activity against L1210 leukemia in mice (Average 7-day weight change (%)) at the dose of 234 mg/kg
Method in brief: (§5)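 Male B6D2F1J mice, groups of five to nine, inoculated ip with 10^5 L1210 cells on day 0. Drug treatment started day 1 on qd×5 or q4d(2,6) schedule. Vehicles: ara-C in sterile water; the n-butyl phosphate ester in 0.05 M pH 7.4 potassium phosphate buffer; others as suspensions in 0.4% Tween 80/0.5% low-density CMC/0.9% benzyl alcohol/0.9% saline. Mice weighed days 1 and 7; 7-day weight change given as g/mouse and %.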

[11] = tested on: Mus musculus; assay: Antitumor activity against L1210 leukemia in mice (Average 7-day weight change (%)) at the dose of 468 mg/kg; method in brief: as §5
[12] = tested on: Mus musculus; assay: Antitumor activity against L1210/ara-C leukemia in mice (Percent increase in life span.) at the dose of 234 mg/kg; method in brief: as §4
[13] = tested on: Mus musculus; assay: Antitumor activity against L1210/ara-C leukemia in mice (Percent increase in life span.) at the dose of 468 mg/kg; method in brief: as §4
[14] = tested on: Mus musculus; assay: Antitumor activity against L1210 leukemia in mice (Average 7-day weight change) at the dose of 234 mg/kg; method in brief: as §5
[15] = tested on: Mus musculus; assay: Antitumor activity against L1210 leukemia in mice (Average 7-day weight change) at the dose of 117 mg/kg; method in brief: as §5
[16] = tested on: Mus musculus; assay: Antitumor activity against L1210/ara-C leukemia in mice (Average 7-day weight change) at the dose of 117 mg/kg
Method in brief: (§6)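 Male B6D2F1J mice (5–9 per group) were given 10^5 L1210/ara-C cells i.p. on day 0, with treatment from day 1 on qd×5 or q4d(2,6). Vehicles were sterile water, pH 7.4 0.05 M phosphate buffer, or a Tween 80/CMC/benzyl alcohol saline suspension. Weights were taken on days 1 and 7; change is expressed in g/mouse and as a percentage.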

[17] = tested on: Mus musculus; assay: Antitumor activity against L1210/ara-C leukemia in mice (Average 7-day weight change) at the dose of 234 mg/kg; method in brief: as §6
[18] = tested on: Mus musculus; assay: Antitumor activity against L1210/ara-C leukemia in mice (Average 7-day weight change) at the dose of 468 mg/kg; method in brief: as §6
[19] = tested on: Mus musculus; assay: Antitumor activity against L1210 leukemia in mice (Average 7-day weight change) at the dose of 468 mg/kg; method in brief: as §5
[20] = tested on: Mus musculus; assay: Antitumor activity against L1210/ara-C leukemia in mice (Average 7-day weight change (%)) at the dose of 117 mg/kg; method in brief: as §6
[21] = tested on: Mus musculus; assay: Antitumor activity against L1210/ara-C leukemia in mice (Average 7-day weight change (%)) at the dose of 234 mg/kg; method in brief: as §6
[22] = tested on: Mus musculus; assay: Antitumor activity against L1210/ara-C leukemia in mice (Average 7-day weight change (%)) at the dose of 468 mg/kg; method in brief: as §6
[23] = tested on: Mus musculus; assay: Antitumor activity against L1210 leukemia in mice (Average 7-day weight change (%)) at the dose of 117 mg/kg; method in brief: as §5
[24] = tested on: Mus musculus; assay: Antitumor activity against L1210 leukemia in mice (Average weight per mouse on day 1.) at the dose of 117 mg/kg; method in brief: as §2

In the case of `CCCCCCCCCCCCCCCC(=O)O[C@H]1[C@@H]2Oc3nc(=N)ccn3[C@@H]2O[C@@H]1COP(=O)(O)OCC`, the ILS at 234 mg/kg [1] was 138%, the Average weight [2] was 24.2 g mouse-1 and the Average weight [3] was 23.6 g mouse-1. The Average weight [4] was 22.4 g mouse-1, the Average weight [5] was 21.4 g mouse-1 and the Average weight [6] was 22 g mouse-1. The ILS at 117 mg/kg [7] was 75%, the ILS at 468 mg/kg [8] was 100% and the ILS at 117 mg/kg [9] was 0%. For the same compound, the Weight change [10] was -11%, the Weight change [11] was -16% and the ILS at 234 mg/kg [12] was 0%. The ILS at 468 mg/kg [13] was -13%, the Weight change [14] was -2.6 g mouse-1 and the Weight change [15] was -1.6 g mouse-1. For the same compound, the Weight change [16] was 2 g mouse-1, the Weight change [17] was 0.2 g mouse-1 and the Weight change [18] was -2.4 g mouse-1. It also gave a Weight change [19] of -3.8 g mouse-1, a Weight change [20] of 9% and a Weight change [21] of 1%. It also gave a Weight change [22] of -20%, a Weight change [23] of -7% and an Average weight [24] of 24.4 g mouse-1.
